What was measured:
Rattus norvegicus [1] = species: Rattus norvegicus; assay: Inhibition of U-46619 (3x10E-8 M) induced contraction in rat thoracic aorta; assay type: functional, organism-based
How it was run: (§1)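 Aortic rings were held under 1.0 g resting tension and gassed with 95% O₂/5% CO₂. After 1 h equilibration, 3×10⁻⁸ M U-46619 was added; once tension stabilised, compound was added cumulatively. The concentration giving 50% relaxation of the maximal U-46619 tension was derived by regression. Values are mean ± SEM from three dose groups of four preparations.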

[2] = Selectivity index for the difference between the IC50 values in the aggregation and contraction assay; assay type: functional
How it was run: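 Index compares IC₅₀ values from U-46619-induced rabbit aorta contraction with those from rabbit platelet-rich plasma aggregation. For aggregation, citrated carotid blood from male New Zealand rabbits (2.0–2.5 kg) gave PRP. PRP was pre-warmed 2 min at 37 °C, given compound for 2 min, then U-46619, with turbidimetric read-out. Each IC₅₀ is mean ± SEM by regression, from three dose groups of four preparations.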

Homo sapiens = species: Homo sapiens; assay: Effect on TXB2 formation of human platelets; assay type: functional, organism-based
How it was run: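 Washed human platelets were sonicated in 50 mM phosphate buffer (pH 7.4) with 1 mM EDTA. They were preincubated with compound and 1 mM GSH for 5 min at 37 °C, then given [1-¹⁴C]arachidonic acid for 5 min. Eicosanoids were extracted and separated by TLC, and TXB₂ radioactivity was counted. IC₅₀ was derived by regression.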

Oryctolagus cuniculus [3] = species: Oryctolagus cuniculus; assay: Compound was tested for agonist activity on rabbit PRP; assay type: functional
How it was run: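 Rabbit platelet-rich plasma was exposed to compound alone at 10⁻⁴ M to test for partial agonism. Response is expressed relative to the response to 0.1 μM U-46619, which is set at 100.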

Oryctolagus cuniculus [4] = species: Oryctolagus cuniculus; assay: Compound was tested for agonist activity on rabbit aorta; assay type: functional
How it was run: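 Rabbit aortic strips were exposed to compound alone at 10⁻⁵ M to test for partial agonism. Tension is expressed relative to the response to 40 mM KCl, which is set at 100.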

Oryctolagus cuniculus [5] = species: Oryctolagus cuniculus; assay: Displacement of specific binding of [3H]SQ-29,548 to rabbit gel-filtered platelets; assay type: functional
[6] = system: Thromboxane A2 receptor (Oryctolagus cuniculus); assay: Selectivity index for the TXA2 t-receptor was the difference between the IC50 values in the aggregation and contraction assay
Rattus norvegicus [7] = species: Rattus norvegicus; assay: Compound was tested for the inhibition U-46619 (3 x10 E -8 M) induced contraction against in rat thoracic aorta; assay type: functional, organism-based; how it was run: as §1
[8] = Rattus norvegicus, Thoracic aorta

Compound: O=C(O)c1cc(CCCCCCCCNS(=O)(=O)c2ccccc2)c2cccccc1-2
- IC50 (Rattus norvegicus [1]; [8]): 0.038 µM

Compound: CC(C)c1ccc2c(CC/C=C/CCNS(=O)(=O)c3ccccc3)cc(C(=O)O)c-2cc1 (stereo in doubt; 40)
- IC50 (Rattus norvegicus [1]): 0.46 µM

Compound: O=C(O)COc1ccc(CCNS(=O)(=O)c2ccccc2)cc1 [SULOTROBAN]
- IC50 (Rattus norvegicus [1]; [8]): 1.5 µM
- Selectivity index [2]: 5

Compound: O=C(O)c1cc(CCCCCNS(=O)(=O)c2ccccc2)c2cccccc1-2
- IC50 (Rattus norvegicus [1]; [8]): 0.84 µM

Compound: O=C(O)c1cc(CCCCNS(=O)(=O)c2ccccc2)c2cccccc1-2
- IC50 (Rattus norvegicus [1]; [8]): 0.57 µM

Compound: CC(C)c1ccc2c(CCCCNS(=O)(=O)c3ccccc3)cc(CC(=O)O)c-2cc1
- IC50 (Rattus norvegicus [1]; [8]): 0.3 µM

Compound: CC(C)c1cccc2c(CCNS(=O)(=O)c3ccccc3)cc(C(=O)O)c-2c1
- IC50 (Rattus norvegicus [1]; [8]): 15 µM

Compound: CC(C)c1ccc2c(/C=C/C(=O)O)cc(CCCCNS(=O)(=O)c3ccccc3)c-2cc1
- IC50 (Rattus norvegicus [1]; [8]): 21 µM

Compound: CCCc1cc(S(=O)(=O)NCCc2ccc(OCC(=O)O)cc2)c2cc(C(C)C)cccc1-2
- IC50 (Rattus norvegicus [1]; [8]): 45 µM

Compound: CCCCc1cc(S(=O)(=O)NCCc2ccc(OCC(=O)O)cc2)c2cccccc1-2
- IC50 (Rattus norvegicus [1]; [8]): 55 µM

Compound: CC(C)c1ccc2c(C(=O)O)cc(-c3cccc(CCNS(=O)(=O)c4ccccc4)c3)c-2cc1
- IC50 (Rattus norvegicus [1]; [8]): 0.14 µM

Compound: CCCc1cc(S(=O)(=O)NCCc2ccc(OCC(=O)O)cc2)c2ccc(C(C)C)ccc1-2
- IC50 (Rattus norvegicus [1]; [8]): 50 µM

Compound: COc1ccccc2c(S(=O)(=O)NCCc3ccc(OCC(=O)O)cc3)cc(C)c1-2
- IC50 (Rattus norvegicus [1]; [8]): 190 µM

Compound: CC(C)c1cccc2c(CCCCNS(=O)(=O)c3ccccc3)cc(C(=O)O)c-2c1
- IC50 (Rattus norvegicus [1]; [8]): 3.1 µM

Compound: CCc1cc(S(=O)(=O)NCCc2ccc(OCC(=O)O)cc2)c2cc(C(C)C)cccc1-2
- IC50 (Rattus norvegicus [1]; [8]): 56 µM

Compound: CC(C)c1cc(S(=O)(=O)NCCc2ccc(OCC(=O)O)cc2)c2cccccc1-2
- IC50 (Rattus norvegicus [1]; [8]): 160 µM

Compound: CC(C)c1ccc2c(C(C)C)cc(S(=O)(=O)NCCc3ccc(OCC(=O)O)cc3)c-2cc1
- IC50 (Rattus norvegicus [1]; [8]): 25 µM

Compound: O=C(O)c1cc(CCCCCCNS(=O)(=O)c2ccccc2)c2cccccc1-2
- IC50 (Rattus norvegicus [1]; [8]): 0.14 µM

Compound: CC(C)c1ccc2c(CCCCNS(=O)(=O)c3ccc(Cl)cc3)cc(S(=O)(=O)[O-])c-2cc1.[Na+]
- IC50 (Homo sapiens): > 100 µM
- Agonist activity (Oryctolagus cuniculus [3]): 0
- Agonist activity (Oryctolagus cuniculus [4]): 0
- IC50 (Oryctolagus cuniculus [5]): 0.014 µM
- IC50 (Rattus norvegicus [1]; [8]): 0.0009 µM
- Selectivity index [6]: 378

Compound: CC(C)c1ccc2c(CCCCNS(=O)(=O)c3ccc(Cl)cc3)cc(C(=O)O)c-2cc1
- IC50 (Rattus norvegicus [1]; [8]): 0.0053 µM
- Selectivity index [2]: > 667

Compound: CC(C)c1cccc2c(CCCCCNS(=O)(=O)c3ccccc3)cc(C(=O)O)c-2c1
- IC50 (Rattus norvegicus [1]; [8]): 2.6 µM

Compound: O=C(O)c1cc(CCNS(=O)(=O)c2ccccc2)c2cccccc1-2
- IC50 (Rattus norvegicus [1]; [8]): 21 µM

Compound: CC(C)c1ccc2c(CCNS(=O)(=O)c3ccccc3)cc(C(=O)O)c-2cc1
- IC50 (Rattus norvegicus [1]; [8]): 60 µM

Compound: O=C(O)c1cc(CCCCCCCNS(=O)(=O)c2ccccc2)c2cccccc1-2
- IC50 (Rattus norvegicus [1]; [8]): 0.018 µM

Compound: CC(C)c1cccc2c(CCCNS(=O)(=O)c3ccccc3)cc(C(=O)O)c-2c1
- IC50 (Rattus norvegicus [1]; [8]): 7.4 µM

Compound: CCCc1cc(S(=O)(=O)NCCc2ccc(OCC(=O)O)cc2)c2cccccc1-2
- IC50 (Rattus norvegicus [1]; [8]): 77 µM

Compound: CC(C)c1ccc2c(CCCCNS(=O)(=O)c3ccccc3)cc(S(=O)(=O)[O-])c-2cc1.[Na+]
- Agonist activity (Oryctolagus cuniculus [3]): 0
- Agonist activity (Oryctolagus cuniculus [4]): 0
- IC50 (Rattus norvegicus [1]; [8]): 0.017 µM
- Selectivity index [6]: > 91

Compound: CC(C)c1ccc2c(CCCCNS(=O)(=O)c3cccc(C(F)(F)F)c3)cc(C(=O)O)c-2cc1
- IC50 (Rattus norvegicus [1]; [8]): 1.6 µM

Compound: CC(C)c1ccc2c(CCCCNS(=O)(=O)c3ccc(F)cc3)cc(C(=O)O)c-2cc1
- IC50 (Rattus norvegicus [1]; [8]): 1.1 µM

Compound: O=C(O)c1cc(CCCNS(=O)(=O)c2ccccc2)c2cccccc1-2
- IC50 (Rattus norvegicus [1]; [8]): 4.8 µM

Compound: Cc1cc(S(=O)(=O)NCCc2ccc(OCC(=O)O)cc2)c2cccccc1-2
- IC50 (Rattus norvegicus [1]; [8]): 190 µM

Compound: CC(C)c1ccc2c(CC/C=C/CCNS(=O)(=O)c3ccccc3)cc(C(=O)O)c-2cc1 (stereo in doubt; 39)
- IC50 (Rattus norvegicus [1]): 0.052 µM

Compound: COc1ccc(S(=O)(=O)NCCCCc2cc(S(=O)(=O)[O-])c3ccc(C(C)C)ccc2-3)cc1.[Na+]
- IC50 (Homo sapiens): > 100 µM
- Agonist activity (Oryctolagus cuniculus [3]): 0
- Agonist activity (Oryctolagus cuniculus [4]): 0
- IC50 (Rattus norvegicus [7]): 0.0032 µM
- Selectivity index [6]: 660

Compound: CCCCc1cc(S(=O)(=O)NCCc2ccc(OCC(=O)O)cc2)c2ccc(C(C)C)ccc1-2
- IC50 (Rattus norvegicus [1]; [8]): 19 µM

Compound: CC(C)c1cccc2c(CCCCCCNS(=O)(=O)c3ccccc3)cc(C(=O)O)c-2c1
- IC50 (Rattus norvegicus [1]; [8]): 0.92 µM

Compound: CCc1cc(S(=O)(=O)NCCc2ccc(OCC(=O)O)cc2)c2ccc(C(C)C)ccc1-2
- IC50 (Rattus norvegicus [1]; [8]): 65 µM

Compound: CC(C)c1ccc2c(CCCCCCCNS(=O)(=O)c3ccccc3)cc(C(=O)O)c-2cc1
- IC50 (Rattus norvegicus [1]; [8]): 0.12 µM

Compound: CCc1cc(S(=O)(=O)NCCc2ccc(OCC(=O)O)cc2)c2cc(C(C)C)ccc(OC)c1-2
- IC50 (Rattus norvegicus [1]; [8]): 120 µM

Compound: CCc1cc(S(=O)(=O)NCCc2ccc(OCC(=O)O)cc2)c2cccccc1-2
- IC50 (Rattus norvegicus [1]; [8]): 56 µM

Compound: COc1ccc(S(=O)(=O)NCCCCc2cc(C(=O)O)c3ccc(C(C)C)ccc2-3)cc1
- Agonist activity (Oryctolagus cuniculus [3]): 0
- Agonist activity (Oryctolagus cuniculus [4]): 0
- IC50 (Rattus norvegicus [1]; [8]): 0.16 µM
- Selectivity index [6]: > 233

Compound: Cc1cc(S(=O)(=O)NCCc2ccc(OCC(=O)O)cc2)c2cc(C(C)C)cccc1-2
- IC50 (Rattus norvegicus [1]; [8]): 120 µM

Compound: CCCCc1cc(S(=O)(=O)NCCc2ccc(OCC(=O)O)cc2)c2cc(C(C)C)cccc1-2
- IC50 (Rattus norvegicus [1]; [8]): 32 µM

Compound: CC(C)c1ccc2c(CCCCNS(=O)(=O)c3ccccc3)cc(C(=O)O)c-2cc1
- IC50 (Rattus norvegicus [1]; [8]): 0.07 µM
- Selectivity index [2]: > 63

Compound: Cc1cc(S(=O)(=O)NCCc2ccc(OCC(=O)O)cc2)c2ccc(C(C)C)ccc1-2
- IC50 (Rattus norvegicus [1]; [8]): 84 µM

Compound: CC(C)c1ccc2c(CCCNS(=O)(=O)c3ccccc3)cc(C(=O)O)c-2cc1
- IC50 (Rattus norvegicus [1]; [8]): 4.8 µM

Compound: CC(C)c1ccc2c(CCCCCNS(=O)(=O)c3ccccc3)cc(C(=O)O)c-2cc1
- IC50 (Rattus norvegicus [1]; [8]): 0.12 µM

Compound: CCc1cc(S(=O)(=O)NCCc2ccc(OCC(=O)O)cc2)c2ccccc(OC)c1-2
- IC50 (Rattus norvegicus [1]; [8]): 110 µM

Compound: CC(C)c1cccc2c(CCCCCCCNS(=O)(=O)c3ccccc3)cc(C(=O)O)c-2c1
- IC50 (Rattus norvegicus [1]; [8]): 0.93 µM

— ChEMBL document CHEMBL1126624, “Design, synthesis, and pharmacology of 3-substituted sodium azulene-1-sulfonates and related compounds: non-prostanoid thromboxane A2 receptor antagonists” (J Med Chem, 1993)
